Here are results for 20 compounds from ChEMBL document CHEMBL1152533, “Synthesis and biological evaluation of 3,4-diaryl-5-aminoisoxazole derivatives” (Bioorg Med Chem, 2009).

For orientation: IC50 means the concentration at which inhibition is half-maximal.

One assay relates to PC-3. Put plainly: Cytotoxicity against human PC3 cells after 48 hrs by MTT assay. The format is functional, cell-based. As to conditions: PC-3, 48 h. An outline of the steps: (§1)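 MTT viability assay: cells exposed to compound for 48 h, MTT in RPMI-1640 added for a further 4 h at 37 °C, formazan dissolved in DMSO, absorbance at 570 nm. Triplicate wells, three independent experiments; IC50 (50% viability inhibition) computed by dose-effect analysis and reported as mean of three experiments. CA-4 as positive control.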

The nature of assay [1]: Cytotoxicity against human ECA109 cells after 48 hrs by MTT assay. In kind it is functional, cell-based. As to conditions: ECa-109, 48 h. Summed up:
as §1
Background: Formazan colour is commonly taken as a measure of viable cells.

In a further assay the test system is A549. Put plainly: Cytotoxicity against human A549 cells after 48 hrs by MTT assay. In kind it is functional, cell-based. As to conditions: A549, 48 h. An outline of the steps:
as §1

The test system of another assay is K562. Put plainly: Cytotoxicity against human K562 cells after 48 hrs by MTT assay. As to conditions: K562, 48 h. The format is functional, cell-based. Summed up: as §1
The test system of assay [2] is SMMC-7721. Put plainly: Cytotoxicity against human SMMC7721 cells after 48 hrs by MTT assay. In kind it is functional, cell-based. As to conditions: SMMC-7721, 48 h. Summed up:
as §1

In assay [3] the test system is SMMC-7721. Put plainly: Induction of apoptosis in human SMMC7721 cells at 0.5 uM after 48 hrs. In kind it is functional.
Assay [4] relates to SMMC-7721. Put plainly: Cell cycle arrest in human SMMC7721 cells assessed as accumulation at G2/M phase at 1 uM after 24 hrs by propidium iodide staining-based FACS analysis. In kind it is functional. An outline of the steps: (§2)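 SMMC-7721 cells (5 × 10⁴/mL) exposed 24 h to graded concentrations (0.01–1.0 µM) alongside DMSO and CA-4 controls; washed twice in PBS, fixed in 75% ethanol at −20 °C, RNase-treated at 37 °C for 0.5 h, stained with propidium iodide at 4 °C for 15 min, then analysed by flow cytometry for G2/M and S fractions.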

The subject of assay [5] is SMMC-7721. Put plainly: Cell cycle arrest in human SMMC7721 cells assessed as accumulation at S phase at 0.1 uM after 24 hrs by propidium iodide staining-based FACS analysis. The format is functional. An outline of the steps:
as §2
(A flow cytometer gives signals particle by particle.)

Assay [6] can be described thus: Inhibition of bovine tubulin polymerization by fluorescent plate reader analysis. Further details: species or system Bos taurus.
The subject of assay [7] is SMMC-7721. Put plainly: Induction of apoptosis in human SMMC7721 cells at 0.1 uM after 48 hrs. In kind it is functional.
The subject of assay [8] is SMMC-7721. Put plainly: Induction of apoptosis in human SMMC7721 cells at 1 uM after 48 hrs. The format is functional.
In assay [9] the test system is SMMC-7721. Put plainly: Cell cycle arrest in human SMMC7721 cells assessed as accumulation at S phase at 1 uM after 24 hrs by propidium iodide staining-based FACS analysis. The format is functional. An outline of the steps:
as §2

Assay [10] relates to SMMC-7721. Put plainly: Cell cycle arrest in human SMMC7721 cells assessed as accumulation at G2/M phase at 0.1 uM after 24 hrs by propidium iodide staining-based FACS analysis. In kind it is functional. An outline of the steps:
as §2

Some results are limits rather than exact numbers.

On to `COc1ccc(-c2noc(N)c2-c2cc(OC)c(OC)c(OC)c2)cc1O`, for which the IC50 (in the assay with PC-3; in assay [1]; in the assay on A549) was > 50 µM in each case.

Consider `COc1ccc(-c2c(-c3cc(OC)c(OC)c(OC)c3)noc2N)cc1OC`, for which the IC50 was 21.1 µM in the assay on PC-3; 20.6 µM in assay [1]; > 50 µM with A549; 1.27 µM in the assay with K562; > 50 µM with SMMC-7721 [2].

`COc1ccc(-c2c(-c3cc(OC)c(OC)c(OC)c3)noc2NC(C)=O)cc1OC`: the IC50 in the assay on PC-3 is > 50 µM; in assay [1], 17.7 µM; with A549, 19.8 µM; in the assay on K562, 3.71 µM; in the assay with SMMC-7721 [2], 46.3 µM.

For the compound `COc1cc(-c2noc(N)c2-c2cc(OC)c(OC)c(OC)c2)cc(OC)c1OC`, the IC50 in the assay on PC-3 was > 50 µM; in [1], > 50 µM; in the assay on A549, > 50 µM; in the assay with K562, 3.65 µM; with SMMC-7721 [2] it was > 50 µM.

With `COc1ccc(-c2noc(N)c2-c2cc(OC)c(OC)c(OC)c2)cc1OCc1ccccc1`, the IC50 in the assay with PC-3 is > 50 µM; in assay [1], > 50 µM; with A549, 38.2 µM.

With `COc1cc(-c2noc(NC(C)=O)c2-c2cc(OC)c(OC)c(OC)c2)cc(OC)c1OC`, the IC50 with PC-3 stood at 14.9 µM; in assay [1], 13.9 µM; with A549, 21.1 µM; in the assay on K562, 3.97 µM; in the assay with SMMC-7721 [2], 24.6 µM.

On to `COc1ccc(-c2noc(NC(C)=O)c2-c2cc(OC)c(OC)c(OC)c2)cc1OCc1ccccc1`, for which the IC50 (with PC-3; in assay [1]; with A549) was > 50 µM in each case.

In the case of `COc1ccc(-c2c(-c3cc(OC)c(OC)c(OC)c3)noc2NC(C)=O)cc1`, the IC50 was > 50 µM with PC-3; 10.8 µM in assay [1]; 10.7 µM in the assay with A549; 0.38 µM in the assay on K562; > 50 µM in the assay on SMMC-7721 [2].

With `COc1cc(-c2noc(NC(C)=O)c2-c2ccc(Cl)cc2)cc(OC)c1OC`, the IC50 with PC-3 is 1.91 µM; in assay [1] it was 9.53 µM; with A549, 24.9 µM; in the assay with K562, 3.62 µM; with SMMC-7721 [2] it was > 50 µM.

For the compound `COc1ccc(-c2noc(NC(C)=O)c2-c2cc(OC)c(OC)c(OC)c2)cc1OC`, the IC50 is > 50 µM with PC-3; > 50 µM in assay [1]; > 50 µM with A549; 8.75 µM in the assay with K562; > 50 µM with SMMC-7721 [2].

`COc1ccc(-c2c(-c3cc(OC)c(OC)c(OC)c3)noc2N(C(C)=O)C(C)=O)cc1`: the half-maximal inhibitory concentration (IC50) in the assay with PC-3 is 0.36 µM; in [1], 0.39 µM; in assay [6], 2.1 µM; in the assay on A549, 0.43 µM; with K562, 0.068 µM; in the assay on SMMC-7721 [2] it was 1.36 µM. The Activity came out at 70% in the assay on SMMC-7721 [3]; 70% with SMMC-7721 [4]; 50.4% with SMMC-7721 [5]; 37% in the assay on SMMC-7721 [7]; 72% in the assay on SMMC-7721 [8]; 24.3% in the assay with SMMC-7721 [9]. In addition, in the assay on SMMC-7721 [10], the Activity was determined as 41.5%.

Turning to `COc1ccc(-c2noc(N)c2-c2cc(OC)c(OC)c(OC)c2)cc1OC`, the IC50 in the assay on PC-3 is > 50 µM; in assay [1], 1.66 µM; with A549, > 50 µM; in the assay on K562 it was 1.4 µM; in the assay with SMMC-7721 [2], > 50 µM.

Take `COc1ccc(-c2c(-c3cc(OC)c(OC)c(OC)c3)noc2N(C(C)=O)C(C)=O)cc1OC`: the IC50 was > 50 µM with PC-3; > 50 µM in [1]; > 50 µM with A549; 4.29 µM in the assay with K562; > 50 µM with SMMC-7721 [2].

Take `COc1ccc(-c2noc(NC(C)=O)c2-c2cc(OC)c(OC)c(OC)c2)cc1`: the IC50 is > 50 µM in the assay on PC-3; > 50 µM in assay [1]; > 50 µM with A549; 1 µM in the assay on K562; > 50 µM with SMMC-7721 [2].

On to `COc1ccc(-c2c(-c3cc(OC)c(OC)c(OC)c3)noc2N)cc1`, for which the half-inhibitory concentration (IC50) in the assay on PC-3 worked out at 3.03 µM; in assay [1], 5.84 µM; in [6], 1.8 µM; in the assay with A549, 4.49 µM; with K562 it was 0.04 µM; in the assay with SMMC-7721 [2], 12 µM.

As for `COc1cc(-c2noc(N(C(C)=O)C(C)=O)c2-c2ccc(Cl)cc2)cc(OC)c1OC`, the IC50 is 2.63 µM with PC-3; 39.8 µM in assay [1]; > 50 µM with A549; 3.96 µM in the assay with K562; > 50 µM with SMMC-7721 [2].

Turning to `COc1ccc(-c2noc(N)c2-c2cc(OC)c(OC)c(OC)c2)cc1`, the IC50 in the assay with PC-3 was 15 µM; in assay [1], 9.82 µM; in the assay with A549, 21.8 µM; with K562, 0.022 µM; in the assay on SMMC-7721 [2], 39.8 µM.

On to `COc1ccc(-c2noc(NC(C)=O)c2-c2cc(OC)c(OC)c(OC)c2)cc1O`, for which the IC50 (in the assay with PC-3; in assay [1]; in the assay on A549) was > 50 µM throughout.

For `COc1cc(-c2noc(N)c2-c2ccc(Cl)cc2)cc(OC)c1OC`, the IC50 in the assay with PC-3 is > 50 µM; in [1] it was > 50 µM; in the assay with A549 it was > 50 µM; in the assay on K562, 0.64 µM; in the assay with SMMC-7721 [2], > 50 µM.

Regarding `COc1ccc(/C=C\c2cc(OC)c(OC)c(OC)c2)cc1O` [COMBRETASTATIN A4], the IC50 with PC-3 was found to be 5.4 µM; in assay [1], 4.5 µM; with A549, 0.42 µM; in the assay on K562, 0.046 µM; with SMMC-7721 [2] it was 3.22 µM.
